Drawing on ChEMBL document CHEMBL4219025 (J Med Chem, 2018), this text covers IC50 and Activity for eight molecules.

The IC50 is the point on the concentration scale where inhibition reaches its midpoint.

The target in experiment [1] is T1, NAD-dependent protein deacetylase sirtuin-2 (Homo sapiens, UniProt Q8IXJ6).
T1 sequence (Q8IXJ6 whole entry): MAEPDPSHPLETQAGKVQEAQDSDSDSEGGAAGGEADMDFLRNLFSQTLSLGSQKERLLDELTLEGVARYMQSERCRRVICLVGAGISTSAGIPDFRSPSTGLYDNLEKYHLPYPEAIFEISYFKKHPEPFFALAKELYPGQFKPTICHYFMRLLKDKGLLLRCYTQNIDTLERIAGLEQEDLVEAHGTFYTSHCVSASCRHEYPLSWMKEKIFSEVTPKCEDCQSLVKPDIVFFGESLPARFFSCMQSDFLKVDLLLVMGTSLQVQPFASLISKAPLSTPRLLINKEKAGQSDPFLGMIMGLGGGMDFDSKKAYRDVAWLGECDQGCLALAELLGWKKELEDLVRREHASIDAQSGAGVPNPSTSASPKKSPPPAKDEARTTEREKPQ
Briefly: Inhibition of recombinant human His10-tagged Sirt2 (56 to 356 residues) expressed in Escherichia coli BL21(DE3) using Z-(Ac)Lys-AMC as substrate measured after 4 hrs by high-throughput fluorescence based assay.

The target of experiment [2] is T2, NAD-dependent protein deacetylase sirtuin-1 (Homo sapiens, UniProt Q96EB6).
T2 sequence (Q96EB6 whole entry): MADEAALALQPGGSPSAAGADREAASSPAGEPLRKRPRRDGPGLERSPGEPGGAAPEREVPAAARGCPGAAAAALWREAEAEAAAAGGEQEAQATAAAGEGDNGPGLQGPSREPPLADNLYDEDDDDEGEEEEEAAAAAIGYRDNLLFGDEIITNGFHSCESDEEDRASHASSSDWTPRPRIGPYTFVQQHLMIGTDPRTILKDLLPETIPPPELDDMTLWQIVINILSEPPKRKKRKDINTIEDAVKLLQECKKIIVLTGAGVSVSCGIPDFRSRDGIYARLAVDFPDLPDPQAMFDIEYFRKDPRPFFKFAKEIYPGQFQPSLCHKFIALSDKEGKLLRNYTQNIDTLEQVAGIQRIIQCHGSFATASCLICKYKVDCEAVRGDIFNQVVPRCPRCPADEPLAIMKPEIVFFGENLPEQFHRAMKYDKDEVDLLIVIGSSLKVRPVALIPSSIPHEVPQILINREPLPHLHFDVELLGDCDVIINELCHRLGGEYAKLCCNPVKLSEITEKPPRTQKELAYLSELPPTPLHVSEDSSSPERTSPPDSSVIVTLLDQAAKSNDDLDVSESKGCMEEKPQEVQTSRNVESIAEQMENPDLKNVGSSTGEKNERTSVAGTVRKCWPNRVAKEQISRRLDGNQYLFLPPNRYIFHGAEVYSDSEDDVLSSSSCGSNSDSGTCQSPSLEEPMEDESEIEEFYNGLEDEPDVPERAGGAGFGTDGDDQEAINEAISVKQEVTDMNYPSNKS
Nature of the experiment: Inhibition of recombinant human GST-tagged Sirt1 (133 to 747 residues) using Z-(Ac)Lys-AMC as substrate measured after 4 hrs by high-throughput fluorescence based assay.

The target of experiment [3] is T3, Protein cereblon/NAD-dependent protein deacetylase sirtuin-2 (Homo sapiens) (UniProt Q8IXJ6+Q96SW2). Nature of the experiment: Induction of cereblon-mediated Sirt2 degradation in human HeLa cells at 0.05 to 5 uM after 4 hrs by Western blot method. The experiment is classed as cell-based. The essentials:
(§1)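 HeLa cells in DMEM high glucose with 10% FCS, 37 °C, 5% CO2; 2x10^5 cells per 6-well (endogenous Sirt1/Sirt2) or 2x10^4 EGFP-Sirt2-HeLa per 24-well. Cycloheximide applied before compound (5 µg/ml 6-well, 3 µg/ml 24-well); 4 h default incubation, DMSO controls. Lysed in reducing sample buffer, 10% SDS-PAGE, PVDF, rabbit anti-Sirt2/Sirt1/GAPDH 1:5000, ECL; background-subtracted band intensities normalized to mean control.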
(In general: Immunoblotting shows a protein as a band on a membrane.)

In experiment [4] the target is T4, NAD-dependent protein deacetylase sirtuin-3, mitochondrial (Homo sapiens, UniProt Q9NTG7).
T4 sequence (Q9NTG7 whole entry): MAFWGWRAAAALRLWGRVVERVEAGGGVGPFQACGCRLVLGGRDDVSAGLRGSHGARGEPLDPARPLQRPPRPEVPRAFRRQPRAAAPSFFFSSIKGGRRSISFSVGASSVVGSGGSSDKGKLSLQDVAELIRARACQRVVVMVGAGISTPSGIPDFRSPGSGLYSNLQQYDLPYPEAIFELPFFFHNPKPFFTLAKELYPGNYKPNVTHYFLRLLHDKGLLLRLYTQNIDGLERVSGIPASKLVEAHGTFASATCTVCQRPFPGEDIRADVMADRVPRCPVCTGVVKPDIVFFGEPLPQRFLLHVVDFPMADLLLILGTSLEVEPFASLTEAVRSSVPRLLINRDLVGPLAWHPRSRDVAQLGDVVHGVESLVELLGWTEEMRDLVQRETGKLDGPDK
Nature of the experiment: Inhibition of recombinant human His10-tagged Sirt3 (118 to 395 residues) expressed in Escherichia coli BL21(DE3) using Z-(Ac)Lys-AMC as substrate measured after 4 hrs by high-throughput fluorescence based assay.

Experiment [5] has as its target T3, Protein cereblon/NAD-dependent protein deacetylase sirtuin-2 (Homo sapiens). Nature of the experiment: Induction of cereblon-mediated Sirt2 degradation in human HeLa cells at 10 uM after 2 hrs by Western blot method. The experiment is classed as cell-based. In short, it runs like this: as §1
The target is the same in experiment [6]. Nature of the experiment: Induction of cereblon-mediated EGFP-fused Sirt2 (unknown origin) degradation expressed in human HeLa cells at 10 uM after 4 hrs in presence of 2-(4,6-dimethylpyrimidin-2-ylthio)-N-(5-(3-((1-(2-methoxyethyl)-1H-1,2,3-triazol-4-yl)methoxy)benzyl)thiazol-2-yl)acetamide and proteosome inhibitor MG132 by Western blot method. The experiment is classed as cell-based. In short, it runs like this:
as §1

Experiment [7] shares this target. Briefly: Induction of cereblon-mediated EGFP-fused Sirt2 degradation in human HeLa cells assessed as increase in tubulin acetlyation at 10 uM after 4 hrs by DAPI dye-based immunofluorescent microscopic analysis. Type of experiment: cell-based.
Experiment [8] shares this target. Nature of the experiment: Induction of cereblon-mediated EGFP-fused Sirt2 (unknown origin) degradation expressed in human HeLa cells at 10 uM after 4 hrs by Hoechst 33342 staining-based fluorescent microscopic method. The experiment is classed as cell-based. The essentials:
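Live EGFP-Sirt2-expressing HeLa cells: 2x10^4 cells seeded on glass imaging dishes in complete medium overnight, treated with 10 μM compound for 4 h (DMSO controls), medium switched to phenol red-free DMEM, nuclei stained 0.5 µg/mL Hoechst 33342 for 5 min; confocal live imaging with 40× oil objective.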

For experiment [9] the target is unchanged. Nature of the experiment: Induction of cereblon-mediated Sirt2 degradation in human HeLa cells at 10 uM after 1 to 6 hrs by Western blot method. Type of experiment: cell-based. In short, it runs like this: as §1
The target is the same in experiment [10]. Nature of the experiment: Induction of cereblon-mediated Sirt2 degradation in human HeLa cells after 4 hrs by Western blot method. Type of experiment: cell-based. The essentials:
as §1

Experiment [11] deals with Protein cereblon/NAD-dependent protein deacetylase sirtuin-1 (Homo sapiens) (UniProt Q96EB6+Q96SW2). Briefly: Induction of cereblon-mediated Sirt1 degradation in human HeLa cells at 10 uM after 1 to 6 hrs by Western blot method. Type of experiment: cell-based. In short, it runs like this:
as §1

The structures appear in SMILES notation. The source made the active and inactive calls. The calls are words filed in the database; no cut-off is given here.

T3 sequence (Q96SW2 whole entry, looked up, one chain of several): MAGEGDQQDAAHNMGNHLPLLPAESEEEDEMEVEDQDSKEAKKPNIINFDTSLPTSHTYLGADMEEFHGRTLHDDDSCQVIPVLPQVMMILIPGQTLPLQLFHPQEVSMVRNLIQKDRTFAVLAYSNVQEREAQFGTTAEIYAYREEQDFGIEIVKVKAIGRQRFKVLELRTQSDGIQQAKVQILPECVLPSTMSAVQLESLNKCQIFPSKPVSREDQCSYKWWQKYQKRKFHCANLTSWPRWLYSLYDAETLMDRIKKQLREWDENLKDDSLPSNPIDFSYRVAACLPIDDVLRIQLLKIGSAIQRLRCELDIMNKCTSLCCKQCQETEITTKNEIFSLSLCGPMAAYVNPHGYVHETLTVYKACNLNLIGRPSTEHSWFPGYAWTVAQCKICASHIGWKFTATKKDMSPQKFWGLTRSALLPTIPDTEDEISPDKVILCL
Chain of Protein cereblon/NAD-dependent protein deacetylase sirtuin-1 (Homo sapiens) (Q96SW2 whole entry, looked up, one chain of several): as above

`C#CCOc1cccc(Cc2cnc(NC(=O)CSc3nc(C)cc(C)n3)s2)c1`: the IC50 in experiment [1] was 2.4 µM; in experiment [2] it was > 100 µM.

For `COCCn1cc(COc2cccc(Cc3cnc(NC(=O)CSc4nc(C)cc(C)n4)s3)c2)nn1`, the IC50 was 100 µM in experiment [2] and > 100 µM in experiment [4]. Besides, the result in experiment [3] was inactive.

For the molecule `O=C1CCC(N2C(=O)c3ccccc3C2=O)C(=O)N1` (stereo not given), in experiment [3], the outcome was inactive.

For `Cc1cc(C)nc(SCC(=O)Nc2ncc(Cc3cccc(OCc4cn(Cc5ccccc5)nn4)c3)s2)n1`, the IC50 in experiment [1] was 0.16 µM; in experiment [2], > 100 µM; in experiment [4], > 100 µM.

For `Cc1cc(C)nc(SCC(=O)Nc2ncc(Cc3cccc4ccc(Cl)cc34)s2)n1`, the IC50 in experiment [2] was > 100 µM.

In the case of `Cc1cc(C)nc(SCC(=O)Nc2ncc(Cc3cccc4ccccc34)s2)n1`, the IC50 in [2] and in experiment [4] was > 100 µM in each case.

As for `Cc1cc(C)nc(SCC(=O)Nc2ncc(Cc3cccc(OCc4cn(CCCCNC(=O)COc5cccc6c5C(=O)N(C5CCC(=O)NC5=O)C6=O)nn4)c3)s2)n1` (stereo not given), the values for the IC50 in [1], in experiment [2] and in experiment [4] were 0.25 µM, > 100 µM and > 100 µM, respectively. The outcome in experiment [5], in experiment [7], in experiment [8] and in [9] was Active. In addition, the result in experiment [6] and in experiment [11] was inactive. Further, the Activity result in experiment [10] was “Dose-dependent effect”.

For the molecule `Cc1cc(C)nc(SCC(=O)Nc2ncc(Cc3cccc(OCc4cn(CCOCCOCCOCCOCCOCCOCCOCCOCCOCCOCCOCCNC(=O)CCCCC5SCC6NC(=O)NC65)nn4)c3)s2)n1` (stereo not given), the IC50 in [1] is 0.31 µM; in experiment [2], > 100 µM; in experiment [4] it was > 100 µM.
